Assay results published in ChEMBL document CHEMBL1144709, “Cycloartane-type triterpenoids from the resinous exudates of Commiphora opobalsamum” (J Nat Prod, 2008).

What was measured:
PC-3 = test: Cytotoxicity against human PC3 cells by MTT assay; assay type: functional, cell-based
Summary of the method: (§1)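 Cells in 96-well plates exposed to test compounds for 48 h. MTT (5 mg/mL in PBS) then added and plates held 2 h at 37 °C under 5% CO2. Absorbance read at 570 nm and IC50 values reported.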

DU-145 = test: Cytotoxicity against human DU145 cells by MTT assay; assay type: functional, cell-based; summary of the method: as §1

Row | Structure (SMILES) | IC50 (PC-3) | IC50 (DU-145)
1 | C[C@H](C/C=C/C(C)(C)O)[C@H]1CC[C@@]2(C)[C@@H]3CC[C@H]4C(C)(C)[C@@H](O)[C@H](O)[C@H](O)[C@@]45C[C@@]35CC[C@]12C | 10.3 µM | 34.7 µM
2 | CC(C)=CCC[C@@H](C)[C@H]1CC[C@@]2(C)[C@@H]3CC[C@H]4C(C)(C)[C@@H](O)C[C@H](O)[C@@]45C[C@@]35CC[C@]12C | > 50 µM | > 50 µM
3 | CC(C)=CCC[C@@H](C)[C@H]1CC[C@@]2(C)[C@@H]3CC[C@H]4C(C)(C)[C@@H](OC(=O)CC(C)C)[C@H](O)[C@H](O)[C@@]45C[C@@]35CC[C@]12C | 28.4 µM | > 50 µM
4 | CC(=O)O[C@H]1[C@H](O)[C@H](O)[C@]23C[C@]24CC[C@]2(C)[C@@H]([C@H](C)CCC=C(C)C)CC[C@@]2(C)[C@@H]4CC[C@H]3C1(C)C | 15.4 µM | 20.7 µM
5 | CC(C)=CCC[C@@H](C)[C@H]1CC[C@@]2(C)[C@@H]3CC[C@H]4C(C)(C)[C@H](O)[C@H](O)[C@H](O)[C@@]45C[C@@]35CC[C@]12C | > 50 µM | > 50 µM
6 | CC(=O)O[C@H]1[C@@H](O)[C@H](O)C(C)(C)[C@@H]2CC[C@@H]3[C@]4(CC[C@]5(C)[C@@H]([C@H](C)CCC=C(C)C)CC[C@@]35C)C[C@]124 | 13.4 µM | > 50 µM
7 | CC(C)=CCC[C@@H](C)[C@H]1CC[C@@]2(C)[C@@H]3CC[C@H]4C(C)(C)[C@@H](O)[C@H](O)[C@H](O)[C@@]45C[C@@]35CC[C@]12C | 10.1 µM | 37.2 µM
